Bioassay records deposited in PubChem BioAssay by Johns Hopkins Ion Channel Center.
TRPC4 potent = positive allosteric modulators of TRPC4, primary screen, cell-based, mouse TRPC4beta, HEK293 mu-opioid, Fluo-4 calcium | Short transient receptor potential channel 4 (Mus musculus), Q9QUQ5 | DAMGO EC20, Fluo-4 Ca2+ flux; stronger effect = higher value | B-score at 10 µM | 0.42% of 310,000 active | AID 2227, 2009;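 active = B-score of calcium response area above 5 SD of library B-scores, with initial fluorescence ratio within 5 SD of library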;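 note: B-score of integrated fluorescence ratio over time as area under calcium response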
Kir21 inh = inhibitors of mouse Kir2.1 inward-rectifier potassium channel; Inward rectifier potassium channel 2 (Mus musculus), P35561; HEK293-Kir2.1, FluxOR thallium flux fluorescence; stronger effect = lower value; B-score at 10 µM; 0.85% of 310,000 active; AID 1672, 2009;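 active = fluorescence ratio B-score at or below minus 3 SD of library scores, with starting-brightness B-score within 2 SD, cut at about -4.2 in these data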;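 note: channel flux triggered by added potassium and thallium sulfate stimulus; B-score of peak minus minimum fluorescence over baseline after thallium stimulus; more negative B-score means stronger Kir2.1 block with less thallium influx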
TRPC6 activator = mouse TRPC6 channel activators, primary screen, cell-based, HEK293, membrane potential dye; HEK293-TRPC6 membrane potential dye fluorescence; stronger effect = higher value; B-score at 10 µM; 0.13% of 310,000 active;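 active = B-score of the integrated fluorescence ratio above library mean plus 3 SD, and starting fluorescence ratio within library mean plus 5 SD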;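 note: higher score means more depolarization so channel activation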
Target sequence (Q61143 whole entry, looked up): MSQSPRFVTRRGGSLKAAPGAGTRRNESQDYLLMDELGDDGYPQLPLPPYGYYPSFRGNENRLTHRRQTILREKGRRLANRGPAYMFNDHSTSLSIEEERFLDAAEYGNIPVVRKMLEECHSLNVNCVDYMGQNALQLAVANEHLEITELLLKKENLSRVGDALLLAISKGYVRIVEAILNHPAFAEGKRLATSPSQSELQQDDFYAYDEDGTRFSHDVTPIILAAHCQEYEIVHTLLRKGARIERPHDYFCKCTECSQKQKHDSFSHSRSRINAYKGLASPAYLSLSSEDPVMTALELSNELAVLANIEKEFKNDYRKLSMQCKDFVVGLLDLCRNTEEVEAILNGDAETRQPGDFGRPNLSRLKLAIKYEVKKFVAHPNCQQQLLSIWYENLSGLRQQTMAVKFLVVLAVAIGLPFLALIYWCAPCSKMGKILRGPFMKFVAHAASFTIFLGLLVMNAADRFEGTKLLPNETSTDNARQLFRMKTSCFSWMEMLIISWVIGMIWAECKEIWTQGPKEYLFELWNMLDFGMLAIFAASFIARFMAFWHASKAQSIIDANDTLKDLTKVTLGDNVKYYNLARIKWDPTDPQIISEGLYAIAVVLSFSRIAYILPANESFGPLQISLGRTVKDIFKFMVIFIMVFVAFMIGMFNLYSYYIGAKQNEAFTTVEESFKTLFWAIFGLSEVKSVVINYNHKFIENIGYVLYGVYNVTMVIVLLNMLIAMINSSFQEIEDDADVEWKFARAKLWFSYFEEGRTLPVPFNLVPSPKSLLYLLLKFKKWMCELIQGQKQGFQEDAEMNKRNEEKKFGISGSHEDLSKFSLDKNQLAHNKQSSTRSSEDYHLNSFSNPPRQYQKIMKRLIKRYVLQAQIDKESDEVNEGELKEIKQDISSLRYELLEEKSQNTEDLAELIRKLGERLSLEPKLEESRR
TRPC6 inh = mouse TRPC6 channel inhibitors, primary screen, cell-based, HEK293, membrane potential dye; ACh-evoked depolarization; stronger effect = lower value; 1.1% of 310,000 active; B-score at 10 µM; AID 2553, 2010;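 active = B-score under library mean minus 3 SD, initial fluorescence not abnormally high, positive integrated signal ratio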;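 note: B-score derived from integrated fluorescence ratio over the kinetic read; more negative B-score means stronger inhibition of depolarization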
TRPC4 agonist = activators of mouse TRPC4 channel, primary screen, Fluo4 calcium, HEK293 TRPC4beta/mu-opioid cells; B-score at 10 µM; Fluo4 calcium fluorescence; stronger effect = higher value; 0.49% of 310,000 active; AID 2237, 2010;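 active = B-score above 5 SD of library B-scores, and initial fluorescence ratio not above library mean plus 5 SD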;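 note: positive B-score marks a calcium rise read as TRPC4 activation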
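System – HEK293 cells stably co-expressing mouse TRPC4beta and mu-opioid receptor · Signal – Fluo4 calcium-sensitive dye fluorescence, kinetic, 1 Hz baseline · Benchmarks – buffer (low) and maximal DAMGO (high) · Read-out – B score of integrated fluorescence ratio per well · Incubation – dye loading 45 min room temperature, 110 s kinetic read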
TRPC4 inh = inhibitors of mouse TRPC4 channel, primary screen, Fluo4 calcium, HEK293 TRPC4beta/mu-opioid cells; DAMGO-evoked Fluo4 calcium flux; stronger effect = lower value; B-score at 10 µM; 0.39% of 300,000 active;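 active = B-score over 3 SD under the library average, no early fluorescence shift, positive overall ratio signal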
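Assay system – HEK293 line stably carrying TRPC4beta and mu-opioid receptor · Doses – single dose · Detection – Fluo4 calcium-dye fluorescence, kinetic read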
TRPC4 sel inh 2 = mouse TRPC4 off-target activity of TRPC6 inhibitors, second screen | shares compounds with TRPC6 inh | inhibition, % at 10 µM | 42% of 920 active | HEK293 TRPC4/MOR, membrane potential dye fluorescence; channel activated by saturating DAMGO dose;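 active = compounds whose fluorescence signal differed from control wells by over 3 SD, either direction, in both duplicate plates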
TRPC4 spec = mouse TRPC4 modulation by TRPC6 hits, confirmation, selectivity assay for TRPC6 inhibitor project, cell-based, HEK293 TRPC4/mu-opioid, membrane potential dye | shares compounds with TRPC6 inh | membrane potential fluorescence | activity change, negative = inhibition, % at 10 µM | 61% of 920 active | AID 2777, 2010;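 active = rise or fall in signal beyond 3 SD of buffer-only wells in both replicate plates, either sign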;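 note: integrated kinetic ratio of fluorescence range over baseline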
HEK293 MPD ctr 2-1 = nonspecific membrane potential effects, parental HEK293, confirmation, counter-screen for TRPC6 inhibitor project, cell-based, second counter screen; signal change vs control, % at 10 µM; shares compounds with TRPC6 inh; parental HEK293 membrane potential dye fluorescence; maximal acetylcholine challenge after compound addition; 31% of 920 active;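 active = membrane potential signal moving either way by over 3 SD of the maximum-effect control, in both duplicate plates, meaning non-specific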
HEK293 MPD ctr-1 = membrane potential modulation in parental HEK293, confirmation, counter-screen for TRPC6 inhibitor project, cell-based. shares compounds with TRPC6 inh. parental HEK293 membrane potential dye fluorescence. membrane potential signal change, % at 10 µM. 60% of 920 active;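 active = membrane potential signal shifting up or down by more than 3 SD of buffer-only wells, on both duplicate plates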
HEK293 MPD ctr-2 = parental HEK293 membrane potential modulation, confirmation, counter-screen for TRPC6 modulator project, cell-based; shares compounds with TRPC6 inh; membrane potential dye fluorescence; membrane potential signal change, % at 10 µM; 51% of 2,400 active; AID 488924, 2010;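 active = membrane potential signal moves up or down beyond 5 SD from buffer-only wells, on both duplicate plates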
HEK293 MPD ctr 2-2 = parental HEK293 nonspecific activity of TRPC6 modulators, second screen; inhibition, % at 10 µM; shares compounds with TRPC6 inh; membrane potential dye fluorescence; after compound, maximal acetylcholine stimulation; 14% of 2,400 active;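 active = membrane potential signal drops by more than 5 SD from the mean control signal, in both duplicate plates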;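 note: plate controls were acetylcholine ECmax control wells for no effect and buffer only wells for full effect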
TRPC4/MOR mod = TRPC4 modulation by TRPC6 hit compounds, confirmation, selectivity assay for TRPC6 modulator project, cell-based, HEK293 TRPC4/mu-opioid, membrane potential dye, mouse. shares compounds with TRPC6 inh. membrane potential fluorescence. percent change from control (negative = decrease, positive = increase), % at 10 µM. 69% of 2,400 active. AID 488927, 2010;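 active = membrane potential signal moved up or down beyond 5 SD of buffer control wells, in both duplicate plates, actives on both sides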;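 note: plate controls were assay buffer wells for no effect and DAMGO maximal-effect wells for full effect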
TRPC4/MOR inh 2 = second check of whether TRPC6 modulators also affect mouse TRPC4; HEK293 TRPC4/mu-opioid, membrane potential dye fluorescence; stimulated with maximal-effect DAMGO; inhibition, % at 10 µM; shares compounds with TRPC6 inh; 55% of 2,400 active;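 active = drop in membrane potential signal beyond 5 SD of the control wells in both duplicate plates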;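 note: TRPC4 counter screen for TRPC6 hits run under conditions tuned for TRPC6 not TRPC4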
TRPC6 inh conf = mouse TRPC6 channel inhibitors, confirmation, HEK293 cells, membrane potential dye, duplicate | 43% of 3,300 active | AID 488960, 2010 | shares compounds with TRPC6 inh | ACh-evoked depolarization | inhibition, % at 10 µM;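 active = fluorescence ratio falls more than 5 SD below the full-stimulation control mean, in both duplicate runs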;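 note: integrated fluorescence ratio of peak minus minimum over baseline after agonist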
TRPC6 act confirm = mouse TRPC6 channel activators, confirmation, HEK293 cells, membrane potential dye, duplicate; 11% of 2,800 active; HEK293-TRPC6 membrane potential dye fluorescence, FDSS; activation, % at 10 µM; shares compounds with TRPC6 inh;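 active = ratio signal rise beyond 5 SD above unstimulated control wells' mean, seen in both duplicate runs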;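 note: plate controls were buffer EC0 wells for no effect and acetylcholine ECmax response for full effect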
An asterisk follows results filed as active; i = inactive; nt = no result shown. The list is not random: actives were taken first. Their share in the collection is about 2.9%.

SMILES	TRPC4 potent	Kir21 inh	TRPC6 activator	TRPC6 inh	TRPC4 agonist	TRPC4 inh	HEK293 MPD ctr-2	HEK293 MPD ctr 2-2	TRPC4/MOR mod	TRPC4/MOR inh 2	TRPC6 inh conf	TRPC6 act confirm	others
COc1cc(/C=N/O)cc(Br)c1OC	i	5	i	i	i	i	nt	nt	nt	nt	nt	nt
CN(C)CCCN(C(=O)c1ccc2c(c1)OCCO2)c1nc2cc3c(cc2s1)OCO3	i	-3.7	i	-5.7*	i	i	i	i	-18%*	80%*	78%*	i
CC[N+](C)(C)CCN(Cc1ccc(Cl)cc1)c1ccccn1	i	1.2	i	-6.4*	i	i	i	i	i	i	i	i
Cn1c(=O)n(CC(=O)NCC2CCCO2)c(=O)c2c3c(sc21)CCCC3 (stereo unspecified)	i	1.3	i	i	i	i	nt	nt	nt	nt	nt	nt
CN=C1c2cc3c(Br)c(OC)ccc3n2CCN1C	i	1.1	i	-8.3*	i	i	nt	nt	nt	nt	i	i	TRPC4 sel inh 2=i;TRPC4 spec=-14%*;HEK293 MPD ctr 2-1=10%*;HEK293 MPD ctr-1=-280%*
CCS(=O)(=O)N1Cc2ccccc2CC1C(=O)Nc1nnc(SCc2ccc(C#N)cc2)s1 (stereo unspecified)	i	-0.65	23*	i	i	i	i	i	i	i	i	i
